Measured values from different studies.
Compare with care: the assays were run in different laboratories.
Cell line: SW480
Effect on: cell growth or viability

| Structure (SMILES) | test | conditions | quantity | result |
| --- | --- | --- | --- | --- |
| CC(C)C[C@H](NC(=O)[C@H](Cc1ccccc1)NC(=O)c1cnccn1)B(O)O | ATP luminescence |  | IC50 | 8.6 nM |
| CC[C@H](C)C(=O)O[C@H]1C[C@@H](C)C=C2C=C[C@H](C)[C@H](CC[C@@H]3C[C@@H](O)CC(=O)O3)[C@H]21 | SRB | 72 h | IC50 | 8.85 µg/mL |
| Cc1cc2c(cc1N1C(=O)c3cccc4c(CCCO)ccc(c34)C1=O)n(C)c(=O)n2C (racemic) | resazurin |  | GI50 | > 10000 nM |
| O=C(O)C[C@H](O)C[C@H](O)/C=C/c1c(C2CC2)nc2ccccc2c1-c1ccc(F)cc1 | SRB | 72 h | IC50 | 32.3 µg/mL |
| COC1=C2C[C@@H](C)C[C@H](OC)[C@H](O)[C@@H](C)/C=C(\C)[C@H](OC(N)=O)[C@@H](OC)/C=C\C=C(/C)C(=O)NC(=CC1=O)C2=O | MTT |  | IC50 | 308 nM |
| COc1cc(Nc2nccc(-c3cnn4nc(OC)ccc34)n2)cc(C(F)(F)F)c1 | ATP luminescence |  | IC50 | 720 nM |
| C=CCNC1=C2C[C@@H](C)C[C@H](OC)[C@H](O)[C@@H](C)/C=C(\C)[C@H](OC(N)=O)[C@@H](OC)/C=C\C=C(/C)C(=O)NC(=CC1=O)C2=O | MTT |  | IC50 | 657 nM |
| COc1cc([C@@H]2c3cc4c(cc3[C@@H](O[C@@H]3O[C@@H]5CO[C@@H](C)O[C@H]5[C@H](O)[C@H]3O)[C@H]3COC(=O)[C@H]23)OCO4)cc(OC)c1O | MTT | 48 h | IC50 | 17100 nM |
